In series [1] the test system is PC-12. The experiment in a line: Antioxidant activity against H2O2-induced oxidative stress in rat PC12 cells assessed as decrease in ROS accumulation preincubated for 24 hrs followed by H2O2 challenge and measured after 12 hrs coincubated with tubastatin A by DCFH-DA dye-based fluorescence analysis. The series is classed as functional, cell-based. An outline of the steps: (§1)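 Intracellular ROS was detected by DCFH-DA staining, which esterases deacetylate and ROS oxidise to fluorescent dichlorofluorescein. Fluorescence was quantified on a microplate reader.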

Series [2] deals with PC-12. The experiment in a line: Cytotoxicity against rat PC12 cells at 20 uM in presence of tubastantin A after 24 hrs by MTT assay. The series is classed as cell-based. Particulars: pc-12, 24 h. (Formazan colour is commonly taken as a measure of viable cells.)
Series [3] deals with T1, Protein deacetylase HDAC6 (Homo sapiens, UniProt Q9UBN7).
T1 sequence (Q9UBN7 whole entry): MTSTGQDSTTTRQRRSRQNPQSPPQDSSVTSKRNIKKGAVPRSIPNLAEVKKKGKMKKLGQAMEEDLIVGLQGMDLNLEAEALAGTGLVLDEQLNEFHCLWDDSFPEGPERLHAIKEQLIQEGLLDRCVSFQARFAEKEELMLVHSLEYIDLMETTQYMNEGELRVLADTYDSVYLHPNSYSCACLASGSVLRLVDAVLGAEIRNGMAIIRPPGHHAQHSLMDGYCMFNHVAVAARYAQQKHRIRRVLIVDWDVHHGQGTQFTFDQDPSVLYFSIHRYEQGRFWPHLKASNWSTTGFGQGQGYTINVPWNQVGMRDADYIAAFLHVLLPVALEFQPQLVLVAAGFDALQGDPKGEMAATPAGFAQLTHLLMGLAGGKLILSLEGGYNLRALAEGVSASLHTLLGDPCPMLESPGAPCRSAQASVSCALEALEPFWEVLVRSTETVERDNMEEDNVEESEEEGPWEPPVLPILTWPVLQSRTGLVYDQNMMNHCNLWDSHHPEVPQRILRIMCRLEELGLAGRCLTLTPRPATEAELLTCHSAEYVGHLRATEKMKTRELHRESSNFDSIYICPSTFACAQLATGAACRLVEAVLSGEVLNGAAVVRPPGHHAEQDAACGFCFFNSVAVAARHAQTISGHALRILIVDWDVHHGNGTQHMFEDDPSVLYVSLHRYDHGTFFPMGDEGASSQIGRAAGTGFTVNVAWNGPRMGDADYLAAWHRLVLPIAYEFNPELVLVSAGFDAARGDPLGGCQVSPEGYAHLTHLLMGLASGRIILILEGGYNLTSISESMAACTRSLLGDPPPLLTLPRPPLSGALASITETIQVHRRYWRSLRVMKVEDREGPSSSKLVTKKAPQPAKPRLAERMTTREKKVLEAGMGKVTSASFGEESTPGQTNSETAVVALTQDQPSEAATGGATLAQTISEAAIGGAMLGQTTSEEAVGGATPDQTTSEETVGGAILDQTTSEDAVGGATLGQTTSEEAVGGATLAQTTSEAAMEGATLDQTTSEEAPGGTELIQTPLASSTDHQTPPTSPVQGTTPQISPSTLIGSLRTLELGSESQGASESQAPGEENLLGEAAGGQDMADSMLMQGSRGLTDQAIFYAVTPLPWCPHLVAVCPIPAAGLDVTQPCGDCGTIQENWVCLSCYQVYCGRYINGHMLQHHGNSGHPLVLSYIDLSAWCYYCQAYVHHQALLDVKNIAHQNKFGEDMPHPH
The experiment in a line: Inhibition of recombinant human HDAC6 using fluorogenic HDAC substrate preincubated for 15 mins followed by substrate addition and measured after 30 mins by fluorescence analysis.

Series [4] deals with PC-12. The experiment in a line: Neuroprotective activity against 6-OHDA-induced toxicity in rat PC12 cells assessed as increase in cell viability at 5 to 10 uM pretreated for 24 hrs followed by 6-OHDA challenge and measured after 12 hrs coincubated with tubastatin A by MTT assay. The series is classed as functional, cell-based. An outline of the steps: (§2)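 Medium was replaced with fresh medium containing H2O2 (400 μM) or 6-OHDA (200 μM), and incubation continued 12 h. Viability was read by MTT assay. Mean ± SD, three independent experiments.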

Series [5] relates to PC-12. The experiment in a line: Cytotoxicity against rat PC12 cells at 20 uM after 24 hrs by MTT assay. The series is classed as cell-based. To be noted: pc-12, 24 h.
In series [6] the test system is PC-12. The experiment in a line: Cytoprotective activity against H2O2-induced damage in rat PC12 cells assessed as decrease in ROS accumulation preincubated for 24 hrs followed by H2O2 challenge measured after 12 hrs by DCFH-DA dye-based inverted fluorescence microscopic analysis. The series is classed as functional, cell-based. An outline of the steps: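 PC12 cells were pretreated with compound (5 or 10 µM), then challenged with H2O2 and stained with DCFH-DA to show ROS. Fluorescence images were taken by inverted fluorescence microscopy.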

In series [7] the test system is PC-12. The experiment in a line: Cytoprotective activity against H2O2-induced damage in rat PC12 cells assessed as decrease in ROS accumulation preincubated for 24 hrs followed by H2O2 challenge measured after 12 hrs by DCFH-DA dye-based fluorescence analysis. The series is classed as functional, cell-based. An outline of the steps:
as §1

Series [8] concerns PC-12. The experiment in a line: Antioxidant activity against H2O2-induced oxidative stress in rat PC12 cells assessed as decrease in ROS accumulation at 5 uM preincubated for 24 hrs followed by H2O2 challenge and measured after 12 hrs by DCFH-DA dye-based fluorescence analysis. Type of series: functional, cell-based. An outline of the steps:
as §1

Series [9] can be described thus: Antioxidant activity assessed as tert-butyl hydroperoxide radical scavenging at 10 uM up to 200 mins. Type of series: functional. An outline of the steps: (§3)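 Kinetic peroxide scavenging by GSH at 25 °C in 100 mM phosphate buffer, pH 7.5. Final conditions: EDTA 1 mM, GSH 0.25 mM, NADPH 0.50 mM, glutathione reductase 1.3 unit·mL-1, peroxide 0.20 mM (H2O2, t-BuOOH or Cum-OOH), catalyst 10 μM. Scavenging was followed over time, and maximal scavenging was derived. Mean ± SE, three independent experiments.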

Series [10] has as its system PC-12. The experiment in a line: Neuroprotective activity against 6-OHDA-induced toxicity in rat PC12 cells assessed as increase in cell viability at 5 uM pretreated for 24 hrs followed by 6-OHDA challenge and measured after 12 hrs by MTT assay. Type of series: functional, cell-based. An outline of the steps:
as §2

A short description of series [11]: Antioxidant activity assessed as cumene hydroperoxide radical scavenging at 10 uM up to 200 mins. Type of series: functional. An outline of the steps:
as §3

In series [12] the test system is PC-12. The experiment in a line: Neuroprotective activity against H2O2-induced toxicity in rat PC12 cells assessed as cell viability at 10 uM pretreated for 24 hrs followed by H2O2 challenge and measured after 12 hrs by MTT assay relative to control. Type of series: functional, cell-based. An outline of the steps:
as §2

Series [13] concerns PC-12. The experiment in a line: Neuroprotective activity against H2O2-induced toxicity in rat PC12 cells assessed as cell viability at 5 to 10 uM pretreated for 24 hrs followed by H2O2 challenge and measured after 12 hrs coincubated with tubastatin A by MTT assay relative to control. Type of series: functional. An outline of the steps: as §2
Series [14] concerns PC-12. The experiment in a line: Neuroprotective activity against 6-OHDA-induced toxicity in rat PC12 cells assessed as increase in cell viability at 10 uM pretreated for 24 hrs followed by 6-OHDA challenge and measured after 12 hrs by MTT assay. The series is classed as functional, cell-based. An outline of the steps: as §2
The test system of series [15] is PC-12. The experiment in a line: Antioxidant activity against H2O2-induced oxidative stress in rat PC12 cells assessed as decrease in ROS accumulation at 5 uM preincubated for 24 hrs followed by H2O2 challenge and measured after 12 hrs coincubated with tubastatin A by DCFH-DA dye-based fluorescence analysis. The series is classed as functional, cell-based. An outline of the steps: as §1

Series [16] is described as follows: Antioxidant activity assessed as H2O2 radical scavenging at 10 uM up to 200 mins. Type of series: functional. An outline of the steps: as §3

Consider 1 molecule from ChEMBL document CHEMBL4261629 (Bioorg Med Chem, 2018).

The structures appear in SMILES notation. Activity calls are given as the source filed them. The rule behind the calls is not given here.

With `O=c1c2ccccc2[se]n1-c1ccccc1` [EBSELEN], the outcome in series [1], in series [4], in [6], in series [7], in [8] and in series [10] was Active. The outcome in series [12], in series [14] and in [15] was Active. Further, the Activity entry is “Non-Toxic” in series [2]; “Non-Toxic” in series [5]; 71% in [9]; 29% in series [11]; 90% in [13]; 51% in [16]. In addition, in [3], the IC50 is 11.5 µM.

What is called IC50 is the concentration that gives 50% inhibition.
